This is a sample that favours compounds with a hit; in the whole collection about 3.9% have one here.
tim10-1 inh: tim10-1 yeast growth inhibition; S. cerevisiae tim10-1 ts strain growth, BacTiter-Glo, 24 h; inhibition, % at 20 µM; 2.2% of 330,000 active;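 active = inhibition of at least 40%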;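 also: mutant grown at 25 °C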
XBP1 UPR activ: activators of adaptive arm of unfolded protein response (XBP1); CHO-XBP1 luciferase reporter, IRE1-XBP1 UPR activation, luminescence; percent of tunicamycin response, DMSO as zero; activation, % at 20 µM; 0.33% of 330,000 active;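 active = versus positive control, 20 µM dose yields 30% or more activation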
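assay system = CHO-XBP1 luciferase reporter cells | amount = 1000 cells/well | buffer or medium = F12 plus 10% FBS | compound dosing = single point, 20 µM final compound, 1% DMSO | incubation = 16-18 h cell attachment at 37 °C, then 6 h compound exposure | detection = Steady-Glo luminescence read | controls = tunicamycin 10 µg/mL and vehicle-only wells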
TIM10 inh: growth inhibitors of TIM10 yeast strain. S. cerevisiae TIM10 strain growth, BacTiter-Glo luminescence, 24 h. inhibition, % at 10 µM. 1.4% of 330,000 active;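 active = inhibition of 40% or more at the single tested concentration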;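 also: wild-type TIM10 isogenic control strain grown at permissive 25 °C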
tim23-1 inh: inhibits growth of tim23-1 mutant yeast. S. cerevisiae tim23-1 growth, BacTiter-Glo luminescence, 24 h. inhibition, % at 20 µM. 1.3% of 330,000 active. AID 463212;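 active = growth inhibition of the mutant yeast at or above 50%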;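 also: temperature-sensitive mutant grown at 25 °C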
CHOP UPR activ: activators of apoptotic arm of unfolded protein response (CHOP) | activation, % at 10 µM | 0.34% of 330,000 active | CHO-CHOP luciferase reporter, UPR activation, luminescence; percent of tunicamycin response over DMSO baseline | AID 449763;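 active = at 10 µM dose, activation of 40% or more, normalized to positive control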
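Evaluation: % reporter activation, DMSO baseline versus tunicamycin full activation; System: CHO-CHOP luciferase reporter cell line; Input: 500 cells/well; Incubation: 6 h compound treatment, 37 °C; Measured by: Steady-Glo luciferase luminescence; Dosing: one dose, 10 µM in 0.5% DMSO; Buffer or medium: F12 medium, 10% FBS; Benchmarks: positive tunicamycin 10 µg/mL, negative DMSO alone.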
UPR CHOP confirm: confirmation of apoptotic unfolded protein response (CHOP) activators | shares compounds with CHOP UPR activ | CHO-CHOP cells, CHOP-luciferase reporter luminescence; percent of tunicamycin response, DMSO as zero | activation, % at 10 µM | 64% of 1,000 active | AID 463112; in the data active = activation above about 33%
XBP1 UPR conf: adaptive UPR (XBP1) activation, confirmed | shares compounds with XBP1 UPR activ | activation, % at 20 µM | 63% of 1,000 active | CHO-XBP1 IRE1-XBP1 luciferase reporter, luminescence;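 active = reporter signal at least 30% of the positive control's activation in two or more of four replicate wells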
Large screens that a line does not name were inactive (follow-up assays come after a bar, where shown).

CN1CCN(C(=S)c2cn(Cc3ccccc3F)c3ccccc23)CC1	none
C[C@]12CC[C@H](OC(=O)CCC(=O)O)CC1=CCC1C2CC[C@@]2(C)C1CC[C@@H]2N (some centres not stated)	none
O=C(N/N=C/c1cccc([N+](=O)[O-])c1)c1cc2c(ccc3ccccc32)o1	XBP1 UPR activ 40, CHOP UPR activ 104 | UPR CHOP confirm 77 | XBP1 UPR conf inactive
O=C(N/N=C/c1ccc(Cl)cc1Cl)c1cccc(N2CCCC2=O)c1	none
CNC[C@@H](Cc1ccccc1)NC[C@@H](CC1CCCCC1)NCCCc1ccccc1	CHOP UPR activ 73.5 | UPR CHOP confirm 34.0
Cc1noc(C)c1C(=O)N(C)CC(=O)Nc1ccc(F)c(F)c1F	none
C/C(=N\Nc1ncnc2sc(C)c(C)c12)c1ccccn1	XBP1 UPR activ 97, CHOP UPR activ 97 | UPR CHOP confirm 88 | XBP1 UPR conf 122
CCc1ccc(-n2c(SCC(=O)c3ccc4c(c3)NC(=O)CO4)nc3ccccc3c2=O)cc1	XBP1 UPR activ 61, CHOP UPR activ 62 | UPR CHOP confirm 115 | XBP1 UPR conf 118
CC1(C)C=Cc2c(c3c(c4c(=O)c(-c5ccc(O)cc5)coc24)OC(C)(C)CC3)O1	XBP1 UPR activ 54, CHOP UPR activ 87 | UPR CHOP confirm 44 | XBP1 UPR conf 64
CCOc1ncccc1C(=O)Nc1cc2c(cc1Br)OCCO2	none
Cc1ccc(NC(=O)c2cnc(SCC(=O)NCC3CCCO3)n(C)c2=O)cc1C (configuration not stated)	CHOP UPR activ 51 | UPR CHOP confirm inactive
CCOC(=O)c1cnc(Nc2nc3ccccc3o2)nc1CSC(=S)N(CC)CC	XBP1 UPR activ 33, CHOP UPR activ 127 | UPR CHOP confirm 122 | XBP1 UPR conf inactive
O=C(CNC(=O)c1ccc(Br)o1)NCC1COc2ccccc2O1 (configuration not stated)	none
Cc1cc(N2CCN(c3ccc([N+](=O)[O-])c4cccnc34)CC2)c2ccccc2n1	XBP1 UPR activ 104, CHOP UPR activ 42 | UPR CHOP confirm 53 | XBP1 UPR conf 62
CN1CCN(C(=O)C2CCC(=O)N(CCc3cccc(F)c3)C2)CC1 (configuration not stated)	none
CCCCCCCC(=O)Nc1ccc(C(=O)N/N=C/c2cccc([N+](=O)[O-])c2)cc1	XBP1 UPR activ 237, CHOP UPR activ 193 | UPR CHOP confirm 183 | XBP1 UPR conf 145
CNc1snc(C)c1C(=O)OC(C)C(=O)NCc1ccccc1 (configuration not stated)	none
O=C(Nc1nc(-c2ccc(F)c(F)c2)cs1)Nc1ccc(F)cc1F	XBP1 UPR activ 74, CHOP UPR activ 47 | UPR CHOP confirm 53 | XBP1 UPR conf 123
COc1cccc(OC)c1C(=O)NC(=S)NCc1cccnc1	none
CC(NC(=O)CSc1nnnn1C1CC1)c1ccccc1Br (configuration not stated)	none
Cc1ccc2c(c1)cc1c(=O)n(CC(=O)NCc3ccccn3)nc(C)n12	none
O=C1c2ccccc2C(=O)N1/N=C/c1ccc(O)c(O)c1	XBP1 UPR activ 72, CHOP UPR activ 54 | UPR CHOP confirm inactive | XBP1 UPR conf 37
CNC[C@@H](CC1CCCCC1)NC[C@H](CC(C)C)NCCc1cccc(C(F)(F)F)c1	CHOP UPR activ 83.4 | UPR CHOP confirm 33.2
CCc1nnc(NC(=O)CSc2ccc(-c3nc4ccccc4[nH]3)cn2)s1	none
O=c1[nH]c(-c2ccc(-c3cccc(Cl)c3)o2)nc2ccccc12	XBP1 UPR activ 92, CHOP UPR activ 74 | UPR CHOP confirm 105 | XBP1 UPR conf 176
COc1ccccc1-n1cnc2cc(NCc3ccccc3O)ccc21	none
Oc1cc(-c2cccnc2)cc2cccnc12	XBP1 UPR activ 46, CHOP UPR activ 96 | UPR CHOP confirm 74 | XBP1 UPR conf 34
CC(C)n1nnnc1SCC(=O)c1ccc2c(c1)OCCO2	none
Cc1cccc2cccnc12	none
CCc1ccc(NC(=O)COc2ccc(/C=C(/C#N)c3nc4ccccc4[nH]3)cc2OC)cc1	XBP1 UPR activ 192, CHOP UPR activ 172 | UPR CHOP confirm inactive | XBP1 UPR conf inactive
O=[N+]([O-])c1ccc(Cl)c(-c2ccc(/C=N/c3c(-c4ccco4)nc4ccccn34)o2)c1	XBP1 UPR activ 90, CHOP UPR activ 74 | UPR CHOP confirm inactive | XBP1 UPR conf 95
S=C(N/N=C/c1ccc2c(c1)OCO2)NC1CC2CCC1C2 (configuration not stated)	none
CCOC(=O)C1CCN(S(=O)(=O)c2cccc3nonc23)CC1	none
O=C(Nc1ccc(-c2nc3ccccc3o2)cc1)c1ccc2c(c1)OCO2	XBP1 UPR activ 88, CHOP UPR activ 46 | UPR CHOP confirm inactive | XBP1 UPR conf inactive
Cc1ccc(F)cc1N=Cc1c(O)c2ccccc2oc1=O	XBP1 UPR activ 76, CHOP UPR activ 148 | UPR CHOP confirm 131 | XBP1 UPR conf 141
CSc1nnc2n(Cc3ccccc3)c(=O)c3c4c(sc3n12)COC(C(C)C)C4 (configuration not stated)	none
Cn1c(N)c(C(=O)COC(=O)Cc2ccc(Cl)cc2Cl)c(=O)n(C)c1=O	none
Cc1cc(C)nc(NC(=S)NC(=O)c2ccccc2)n1	none
COc1cc([C@H]2c3[nH]c4ccccc4c3C[C@H]3C(=O)N4[C@@H](c5cc(OC)c(OC)c(OC)c5)c5[nH]c6ccccc6c5C[C@H]4C(=O)N23)cc(OC)c1OC	XBP1 UPR activ 153, CHOP UPR activ 88 | UPR CHOP confirm 109 | XBP1 UPR conf 118
COc1ccc(/C=C2\SC(N)=NC2=O)cc1	none
CN(c1ccccc1)S(=O)(=O)c1cccc(C(=O)NCCc2ccc(O)c(O)c2)c1	XBP1 UPR activ 97, CHOP UPR activ 93 | UPR CHOP confirm 82 | XBP1 UPR conf 64
Cn1c(SCC(=O)NCC2CCCO2)ncc(C(=O)Nc2ccccc2)c1=O (configuration not stated)	none
CC(=O)c1cccc(N=Cc2c(O)c3ccccc3oc2=O)c1	XBP1 UPR activ 147, CHOP UPR activ 159 | UPR CHOP confirm 35 | XBP1 UPR conf 93
CCCc1cc(C(=O)OCC(=O)N2CCN(c3ccc(OC)cc3)CC2)sc1C	none
Cc1sc(NC(=O)c2cc(-c3ccc(Cl)cc3)nc3ccccc23)c(C(N)=O)c1C	XBP1 UPR activ 199, CHOP UPR activ 107 | UPR CHOP confirm 85 | XBP1 UPR conf 183
O=C1OC(/C=C/c2ccccc2)=NC/1=C/C=C/c1ccccc1	none

High-throughput results as filed in PubChem BioAssay.
